From paper PMC2668213 (Journal of medicinal chemistry, 2008)

What was measured:
SERT [1] = assay: MicroPET baseline regional brain uptake in anesthetized cynomolgus monkeys; type: in vivo, cynomolgus monkey
SERT [2] = assay: HRRT PET baseline study in awake rhesus monkey; type: in vivo
[3] = Protein-bound tracer in plasma; type: in vivo, cynomolgus monkey; settings: range over the time points of the study
Summary of the method: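 Arterial plasma was sampled after injection of the fluorine-18 labelled test compound during a baseline microPET study in a cynomolgus monkey. Samples spanned 1 to 180 min post-injection. The percentage of tracer bound to plasma protein was determined at each time point. The same samples underwent radio-HPLC metabolite analysis.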

SMILES | time of peak uptake in the SERT-rich brain regions (SERT [1]; anesthetized cynomolgus monkey) [min] | time of peak uptake, caudate (SERT [1]; anesthetized) [min] | time of peak uptake, cerebellum (SERT [1]; anesthetized) | time of peak uptake, medulla (SERT [1]; anesthetized) [min] | time of peak uptake, midbrain (SERT [1]; anesthetized) [min] | time of peak uptake, pons (SERT [1]; anesthetized) [min] | time of peak uptake, putamen (SERT [1]; anesthetized) [min] | time of peak uptake, thalamus (SERT [1]; anesthetized) [min] | time at which uptake ratios stabilize (SERT [1]; anesthetized cynomolgus monkey) | time at which washout from the SERT-rich brain regions begins (SERT [1]; anesthetized cynomolgus monkey) | time at which washout from the cerebellum begins (SERT [1]; anesthetized cynomolgus monkey) | time of peak uptake, caudate (SERT [2]; awake rhesus) [min] | time of peak uptake, cerebellum (SERT [2]; awake rhesus) [min] | time of peak uptake, medulla (SERT [2]; awake rhesus) [min] | time of peak uptake, midbrain (SERT [2]; awake rhesus) [min] | time of peak uptake, pons (SERT [2]; awake rhesus) [min] | time of peak uptake, putamen (SERT [2]; awake rhesus) [min] | time of peak uptake, thalamus (SERT [2]; awake rhesus) [min] | time of peak uptake in thalamus, putamen, midbrain, and caudate (SERT [2]; awake rhesus monkey) | percentage of protein-bound tracer in plasma [3]
O=C(OCCC[18F])C1C2CCC(CC1c1cccc(/C=C\Br)c1)N2 (stereo not drawn) [[^18F]4, 2β-Carbo(3-[^18F]fluoropropoxy)-3β-(3′-((Z)-2-bromoethenyl)phenyl)nortropane] | 35 to 45 |  |  |  |  |  |  |  |  |  |  |  |  |  |  |  |  |  |  | 
O=C(OCC[18F])C1C2CCC(CC1c1cccc(/C=C\I)c1)N2 (stereo not drawn) [[^18F]1, 2β-Carbo(2-[^18F]fluoroethoxy)-3β-(3′-((Z)-2-iodoethenyl)phenyl)nortropane] |  | 55 | ~ 27 min | 35 | 45 | 45 | 45 | 45 | ~ 175 minutes | ~ 65 minutes | ~ 27 minutes | 45 | 45 | 35 | 45 | 85 | 45 | 45 | ~ 45 min | 5.6 - 8.5%
O=C(OCC[18F])C1C2CCC(CC1c1cccc(/C=C\Br)c1)N2 (stereo not drawn) [[^18F]2, 2β-Carbo(2-[^18F]fluoroethoxy)-3β-(3′-((Z)-2-bromoethenyl)phenyl)nortropane] | 55 to 65 |  | ~ 30 min |  |  |  |  |  |  |  |  |  |  |  |  |  |  |  |  | 
